Screens (PubChem BioAssay)
The list is not random: actives were taken first. Their share in the collection is about 3%.
SENP7 block = blocks the human protease SENP7. Q9BQF6. recombinant SENP7, Z-RLRGG-aminoluciferin luminescence, 40 min. inhibition, % at 5 µM. 330,000 compounds, 1.5% hits;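 active = inhibition above about 50% at the single test dose, limit read from the data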;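 note: plate controls were DMSO with enzyme for no effect and no enzyme buffer wells for full effect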
Apaf1 inhib = blocks human Apaf-1 apoptosome activity. reconstituted apoptosome caspase-3 activity, DEVD-Rh110 fluorescence. O14727. inhibition, % at 20 µM. 330,000 compounds, 0.71% hits; active = inhibition of at least 40% at 20 µM;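 note: plate controls were DMSO wells for no effect and DEVD-CHO caspase inhibitor wells for full effect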
Target sequence (O14727 whole entry, looked up): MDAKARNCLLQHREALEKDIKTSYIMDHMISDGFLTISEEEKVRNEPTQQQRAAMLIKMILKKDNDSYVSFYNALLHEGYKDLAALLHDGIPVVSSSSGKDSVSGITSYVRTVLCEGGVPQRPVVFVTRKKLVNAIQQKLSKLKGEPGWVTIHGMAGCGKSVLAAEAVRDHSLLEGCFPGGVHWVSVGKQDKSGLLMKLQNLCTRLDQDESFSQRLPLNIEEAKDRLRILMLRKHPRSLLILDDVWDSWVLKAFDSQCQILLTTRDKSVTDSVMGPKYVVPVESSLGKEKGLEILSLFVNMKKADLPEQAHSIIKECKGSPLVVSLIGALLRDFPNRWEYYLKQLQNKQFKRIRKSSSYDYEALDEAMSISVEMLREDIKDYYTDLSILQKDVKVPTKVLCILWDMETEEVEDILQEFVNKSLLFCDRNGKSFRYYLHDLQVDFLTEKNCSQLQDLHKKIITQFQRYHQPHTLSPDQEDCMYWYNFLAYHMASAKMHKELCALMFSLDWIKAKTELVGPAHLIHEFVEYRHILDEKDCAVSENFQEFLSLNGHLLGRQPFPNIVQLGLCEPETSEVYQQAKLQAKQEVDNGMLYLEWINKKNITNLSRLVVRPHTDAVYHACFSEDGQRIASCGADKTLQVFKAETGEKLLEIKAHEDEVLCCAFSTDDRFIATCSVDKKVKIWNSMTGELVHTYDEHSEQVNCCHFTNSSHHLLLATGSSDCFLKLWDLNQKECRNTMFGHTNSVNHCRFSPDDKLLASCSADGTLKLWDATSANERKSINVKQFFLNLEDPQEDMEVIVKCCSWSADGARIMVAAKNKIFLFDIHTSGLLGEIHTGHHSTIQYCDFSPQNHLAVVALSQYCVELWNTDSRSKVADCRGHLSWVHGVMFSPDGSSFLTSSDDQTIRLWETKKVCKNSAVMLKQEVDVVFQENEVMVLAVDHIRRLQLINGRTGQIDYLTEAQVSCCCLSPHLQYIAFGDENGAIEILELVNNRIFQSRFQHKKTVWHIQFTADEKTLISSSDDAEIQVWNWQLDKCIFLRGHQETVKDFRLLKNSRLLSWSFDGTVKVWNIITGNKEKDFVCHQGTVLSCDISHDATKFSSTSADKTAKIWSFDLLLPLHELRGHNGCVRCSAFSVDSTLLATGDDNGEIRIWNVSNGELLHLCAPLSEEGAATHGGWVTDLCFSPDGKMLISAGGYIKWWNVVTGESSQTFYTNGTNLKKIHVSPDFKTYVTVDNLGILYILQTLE
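Material: reconstituted apoptosome with Apaf-1, cytochrome c, caspase-9, procaspase-3, dATP; medium: pH 7.5 Hepes buffer with CHAPS, BSA, DTT; also added: cytochrome c and DEVD-Rh110 substrate; timing: 30 min plus 50 min, RT; signal: Rh110 fluorescence intensity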
SENP8 block-1 = inhibitors of human SENP8 protease | Q96LD8 | purified SENP8, Z-RLRGG-aminoluciferin cleavage, luminescence | inhibition, % at 10 µM | 330,000 compounds, 1.2% hits | AID 2540; in the data active = inhibition above about 50%
UBC13 polyUb = inhibitors of human UBC13 polyubiquitin chain formation; P61088; TR-FRET; inhibition, % at 20 µM; 330,000 compounds, 0.47% hits; in the data active = inhibition above about 45%, passing the limit was not always enough
SENP6 inh = blocks the human protease SENP6; AID 2599; Q9GZR1; 330,000 compounds, 1.8% hits; Recombinant SENP6 catalytic domain, aminoluciferin luminescence; inhibition, % at 10 µM;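 active = inhibition above about 50% at the single tested dose, limit read from the data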;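 note: plate controls were DMSO wells with enzyme for no effect and DMSO wells lacking enzyme for full effect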
SENP8 block-2 = blocks human SENP8 cleavage of Nedd8 substrate | Q96LD8 | recombinant SENP8, Nedd8 substrate fluorescence | inhibition, % at 20 µM | 360,000 compounds, 0.64% hits | AID 602440; in the data active = inhibition mostly above about 40%, no sharp cut-off; inactive = mostly below about 27%
SENP8 conf = confirmation of human SENP8 protease inhibitors | shares compounds with SENP7 block | Recombinant SENP8, Z-RLRGG-aminoluciferin luminescence, 60 min | inhibition, % at 12.5 µM | 6,200 compounds, 40% hits;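 active = mean inhibition across replicates above about 50%, limit read from the data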
SENP6 conf = confirmation of human SENP6 protease inhibitors | inhibition, % at 12.5 µM | recombinant SENP6, Z-RLRGG-aminoluciferin luminescence | AID 488915 | shares compounds with SENP7 block | 6,200 compounds, 58% hits
SENP7 confirm = confirmation of human SENP7 protease inhibitors; shares compounds with SENP7 block; recombinant SENP7, Z-RLRGG-aminoluciferin luminescence, 40 min; inhibition, % at 12.5 µM; 6,200 compounds, 69% hits
Casp3 select = selectivity test for SENP inhibitors: human caspase-3 inhibition. shares compounds with SENP7 block. purified caspase-3, Z-DEVD-aminoluciferin luminescence, 60 min. inhibition, % at 12.5 µM. 6,200 compounds, 60% hits. AID 488918;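 active = mean inhibition above about 50%, limit read from the data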;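 note: plate controls were enzyme with DMSO for no effect and wells without caspase-3 for full effect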
SENP luc ctr = counter-screen for SENP inhibitors: luminescence interference; shares compounds with SENP7 block; Pre-incubated SENP8/Z-RLRGG-aminoluciferin, luciferase luminescence interference; inhibition, % at 12.5 µM; 6,200 compounds, 39% hits;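 active = mean inhibition above about 50% when retested at one dose, limit read from the data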;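 note: plate controls were DMSO wells with completed reaction for no effect and substrate without enzyme for full effect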
Numbers without * were called inactive; x = not tested or not shown.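 Rule for the calls, unless noted: active = mean inhibition above about 50% in the one-dose retest (limit read from the data); inactive = the rest.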

SMILES	SENP7 block	Apaf1 inhib	SENP8 block-1	UBC13 polyUb	SENP6 inh	SENP8 block-2	SENP8 conf	SENP6 conf	SENP7 confirm	Casp3 select	SENP luc ctr
CCC(=O)Oc1ccc(C(=O)Nc2ccc3c(c2)OCO3)cc1	73*	-3	34	4	64*	-7	37	56*	62*	71*	17
CCCN(CC(=O)Nc1ccccc1OC)C(=O)CCC(=O)c1ccc(Cl)s1	-1	7	-11	10	-5	-24	x	x	x	x	x
CCOC(=O)c1c(C2CC2)csc1NC(=O)COC(=O)c1cc(OC)c(OC)cc1[N+](=O)[O-]	7	-5	3	-6	-3	3	x	x	x	x	x
O=C(Cn1ccc(C(F)(F)F)n1)N/N=C/c1ccc(N2CCOCC2)cc1	-1	-8	3	5	0	-377	x	x	x	x	x
COc1cccc(C(=O)Nc2nnc(-c3ccccc3)s2)c1OC	55*	13	57*	6	79*	-214	46	39	64*	61*	46
Cc1c(N=Nc2c(-c3ccc([N+](=O)[O-])cc3)[nH]n(C(N)=S)c2=O)cccc1[N+](=O)[O-]	x	x	x	x	x	29	x	x	x	x	x
Oc1ccccc1/C=C/c1noc(-c2ccccc2O)n1	52*	15	3	-3	-6	-122	-5	1	79*	38	5
COc1ccccc1CNC(=O)CN(C)CC(=O)Nc1ccc(F)c(F)c1F	-12	1	-7	-13	-6	3	x	x	x	x	x
N/C(=N\OC(=O)c1ccc2ccccc2c1)c1ccncc1	67*	0	56*	-9	47	-12	70*	71*	90*	77*	73*
O=c1/c(=C/c2ccc(O)cc2)sc2n1CCCN=2	64*	0	80*	-7	86*	15	86*	84*	96*	88*	84*
CCNC(=S)NNC(=O)c1cc(-c2cccc(C)c2)nc2ccccc12	72*	6	81*	-22	85*	-65	90*	90*	98*	96*	92*
COc1ccc(C(=O)Nc2nnc(C(F)(F)F)s2)cc1	19	7	16	14	61*	-32	33	31	64*	64*	27
CCOc1ccc(S(=O)(=O)N2CCN(Cc3ccc4c(c3)OCO4)CC2)cc1C	-11	20	-9	-2	-15	16	x	x	x	x	x
Cc1cc(C(=O)Nc2cc(C(C)(C)C)on2)c(C)o1	71*	-4	64*	3	73*	2	15	25	44	51*	11
COC(=O)c1ccc(NC(=O)Nc2ccc(F)cc2F)cc1	88*	-3	64*	8	81*	4	12	12	77*	72*	6
CCOc1cccc(/C=N/NC(=S)Nc2ccccc2[N+](=O)[O-])c1O	79*	5	47	-33	31	23	28	55*	37	26	7
COc1cccc(N2C(C(C)=O)=NN(c3ccccc3)C2c2ccc(N3CCOCC3)cc2)c1 (centres undefined)	14	12	0	-3	7	-27	x	x	x	x	x
C=CCn1c2ccccc2c(=O)c2cc(C#CC3(O)CCCCC3)ccc21	43	27	71*	3	76*	-454	9	79*	93*	60*	-4
CCCNC(=O)c1noc2c1CCc1ccccc1-2	4	9	-11	0	-1	6	x	x	x	x	x
O=c1cc(-c2ccccc2)[nH]c2nc3ccccc3n12	98*	11	88*	14	88*	-307	2	64*	64*	72*	5
COc1ccc(-c2ccc3sc4ccccc4c(=O)c3c2)cn1	101*	16	15	6	95*	-392	14	21	8	74*	14
Cc1cc(C)c(NC(=O)CNC(=O)Cc2sc(C)nc2-c2ccc(F)cc2)c(C)c1	14	7	-1	0	7	-3	x	x	x	x	x
O=C(N/N=C/c1c(O)ccc2ccccc12)c1[nH]ncc1Br	19	12	18	-22	51*	-40	33	41	77*	28	48
Cc1ccc(C(=O)Nc2nc3ccccc3s2)s1	85*	16	73*	20	91*	-113	57*	83*	97*	76*	49
COc1ccc(C(N)c2nccc3cc(OC)c(OC)cc23)cc1OC (centres undefined)	70*	18	49	-34	75*	-83	-26	-13	-6	-9	-7
SMILES	SENP7 block	Apaf1 inhib	SENP8 block-1	UBC13 polyUb	SENP6 inh	SENP8 block-2	SENP8 conf	SENP6 conf	SENP7 confirm	Casp3 select	SENP luc ctr
Cc1ccc(Sc2sc(=O)n(C)c2S(=O)(=O)c2ccc(C)cc2)cc1	7	13	-4	-2	-29	7	x	x	x	x	x
O=C(Nc1ccc2c(c1)OCCO2)c1ccco1	54*	5	15	-1	35	7	38	36	75*	80*	53*
Cc1ccc2ccccc2c1C(O)c1ncc(-c2ccc(Cl)cc2)[nH]1 (centres undefined)	x	x	x	x	x	8	x	x	x	x	x
COc1ccccc1NC(=O)c1cc2ccccc2o1	44	10	34	-5	57*	29	46	42	78*	50	54*
Cc1ccc(C(C)NC(=O)c2ccncc2)c(C)c1 (centres undefined)	-4	-11	1	-8	18	12	x	x	x	x	x
Cc1ccc(C(=O)CSc2ccccn2)cc1	51*	13	51*	2	69*	15	5	35	-11	76*	68*
O=C(/C=C/c1ccco1)N1CCc2ccccc21	91*	14	91*	-16	93*	13	-1	96*	102*	97*	94*
CCOC(=O)c1c(NC(=S)NNS(=O)(=O)c2ccc(Br)cc2)sc2c1CCCCC2	12	13	-10	-26	-6	-3	x	x	x	x	x
O=C(/C=C/c1ccccc1[N+](=O)[O-])Nc1ccccc1	87*	-4	81*	6	90*	3	83*	82*	94*	81*	81*
Cc1[nH]c2ccccc2c1/C=N/Nc1ccc([N+](=O)[O-])cc1S(=O)(=O)Nc1ccc(Cl)cc1	-7	-4	-7	-2	-14	22	x	x	x	x	x
